According to ChEMBL document CHEMBL4261484, “Design, synthesis and anticonvulsant-analgesic activity of new N-[(phenoxy)alkyl]- and N-[(phenoxy)ethoxyethyl]aminoalkanols” (Medchemcomm, 2017):
Active and inactive are the calls of the source.

Tests used:
Mus musculus [1] = assay: Anticonvulsant activity in mouse assessed as protection against maximal electroshock-induced seizures at 100 mg/kg, ip; assay type: functional, organism-based
Procedure, shortened: (§1)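 Mice dosed ip; maximal seizures induced by auricular electroshock (25 mA, 500 V, 50 Hz, 0.2 s). Endpoint: hind-limb tonic extension; animals without it scored protected. Read-out is number protected over number tested.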

Mus musculus [2] = assay: Toxicity in mouse at 100 mg/kg, ip measured during maximal electroshock seizure test; assay type: organism-based; conditions: in vivo
Mus musculus [3] = assay: Neurotoxicity in mouse assessed as motor impairment at 100 mg/kg, ip measured for one min by rotarod test; assay type: toxicity, organism-based; conditions: in vivo, 1 min
Procedure, shortened: (§2)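 Mice trained on an accelerating rotarod, then tested at least 24 h later after ip pretreatment, on a rod turning at 10 rpm. Neurotoxicity was scored as failure to stay on the rod for one minute. Read-out is mice impaired over mice tested.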

Mus musculus [4] = assay: Anticonvulsant activity in mouse assessed as protection against maximal electroshock-induced seizures at 30 mg/kg, ip; assay type: functional, organism-based; procedure, shortened: as §1
Mus musculus [5] = assay: Toxicity in mouse at 30 mg/kg, ip measured during maximal electroshock seizure test; assay type: organism-based; conditions: in vivo
Mus musculus [6] = assay: Neurotoxicity in mouse assessed as motor impairment at 30 mg/kg, ip measured for one min by rotarod test; assay type: toxicity, organism-based; conditions: in vivo, 1 min; procedure, shortened: as §2
[7] = Protection index, ratio of TD50 for neurotoxicity in ip dosed mouse by rotarod test to ED50 for anticonvulsant activity in mouse by maximal electroshock seizure test; assay type: toxicity, organism-based; conditions: in vivo, read-out: Ratio TD50/ED50
Mus musculus [8] = assay: Anticonvulsant activity in ip dosed mouse assessed as protection against maximal electroshock-induced seizures; assay type: functional
Procedure, shortened: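 Mice were dosed ip. Maximal seizures were induced by auricular electrodes (25 mA, 500 V, 50 Hz, 0.2 s). Absence of hind-limb tonic extension counted as protection. […] Motor impairment was scored on a 10 rpm rotarod, giving TD50 the same way.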

Mus musculus [9] = assay: Toxicity in mouse at 20 mg/kg, ip measured during maximal electroshock seizure test; assay type: organism-based; conditions: in vivo
Mus musculus [10] = assay: Anticonvulsant activity in mouse assessed as protection against maximal electroshock-induced seizures at 20 mg/kg, ip; assay type: functional, organism-based; procedure, shortened: as §1
Mus musculus [11] = assay: Toxicity in mouse at 15 mg/kg, ip measured during maximal electroshock seizure test; assay type: organism-based; conditions: in vivo
Mus musculus [12] = assay: Toxicity in mouse at 10 mg/kg, ip measured during maximal electroshock seizure test; assay type: organism-based; conditions: in vivo
[13] = Neurotoxicity in ip dosed mouse assessed as motor impairment measured for one min by rotarod test; assay type: toxicity, organism-based; conditions: in vivo; procedure, shortened: as §2
Mus musculus [14] = assay: Toxicity in mouse at 25 mg/kg, ip measured during maximal electroshock seizure test; assay type: organism-based; conditions: in vivo
Mus musculus [15] = assay: Anticonvulsant activity in mouse assessed as protection against subcutaneous pentylenetetrazole-induced seizures at 100 mg/kg, ip measured for 30 mins post pentylenetetrazole challenge at 0.5 hrs after compound dosing relative to control; assay type: functional
[16] = Cytotoxicity against mouse CRL-2541 cells assessed as effect on cell viability at 10 to 250 uM after 24 hrs by MTT assay; assay type: cell-based
Mus musculus [17] = assay: Neurotoxicity in mouse assessed as motor impairment by measuring loss of coordination at 32 mg/kg, ip measured for 60 secs by chimney test relative to control; assay type: toxicity, organism-based; conditions: in vivo, 1 min
Procedure, shortened: (§3)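 Mice dosed ip; trained, selected animals placed in a horizontal tube 25 cm long and 2.5 cm in diameter, then tube reversed so mice must climb out backward. Read-outs: escape time (s) ± SEM and % animals losing coordination versus control. Unpaired t test.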

Mus musculus [18] = assay: Toxicity in mouse assessed as effect on spontaneous activity at 32 mg/kg, ip measured for 30 mins by photoresistor actometer relative to control; assay type: organism-based; conditions: in vivo, 0.5 h
Procedure, shortened: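 Mice dosed ip; locomotor activity by photoresistor actometers counting light-beam interruptions. Each mouse was habituated 30 min in a cage, then crossings were counted over a 30 min session. Data are mean ± SEM and % change vs control; unpaired t test.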

Mus musculus [19] = assay: Neurotoxicity in mouse assessed as motor impairment by measuring time of escaping from chimney at 32 mg/kg, ip measured for 60 secs (reference value: 8.87 +/- 1.79 secs); assay type: toxicity, organism-based; conditions: in vivo, 1 min; procedure, shortened: as §3
HepG2 [20] = assay: Cytotoxicity against human HepG2 cells assessed as effect on cell viability at 10 to 250 uM after 24 hrs by neutral red assay; assay type: cell-based; conditions: hepg2, 24 h
Procedure, shortened: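 HepG2 cells seeded at 5 × 10^4 per well, then after 24 h given medium with 10–250 μM for 24 h. Viability by neutral red staining, OD 570 nm. Results are % of control ± SEM, three independent experiments.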

HepG2 [21] = assay: Cytotoxicity against human HepG2 cells assessed as effect on cell viability at 10 to 250 uM after 24 hrs by MTT assay; assay type: cell-based; conditions: hepg2, 24 h
Procedure, shortened: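 HepG2 cells grown in MEM with 10% FBS (37 °C, 5% CO2) and seeded at 1 × 10^4. After overnight culture, exposed to 10–250 μM for 24 h. MTT for 3 h, formazan dissolved, OD 570 nm. Viability is % of control ± SEM from three independent experiments.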

Mus musculus [22] = assay: Anticonvulsant activity in mouse assessed as increase in electroconvulsive threshold at 20 mg/kg, ip by maximal electroshock seizure threshold test relative to control; assay type: functional
Mus musculus [23] = assay: Anticonvulsant activity in mouse assessed as protection against subcutaneous pentylenetetrazole-induced seizures by measuring latency time of tonic seizures at 30 mg/kg, ip measured for 30 mins post pentylenetetrazole challenge at 0.5 hrs after compound dosing (reference value: 562.8 to 614.9 secs); assay type: functional
Mus musculus [24] = assay: Analgesic activity in mouse assessed as decrease in time of paw licking during phase 1 at 32 mg/kg, ip measured for 5 mins by formalin test relative to control; assay type: functional; parameters: scale not given: the % may be the effect or the level left
Procedure, shortened: (§4)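 Formalin test in mice: 20 μL of 5% formalin injected intraplantarly into the right hind paw. Each mouse was observed alone in a glass beaker for 30 min. Time (s) spent licking or biting the injected paw was recorded at 0–5 min (acute phase) and 15–30 min (inflammatory phase).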

Mus musculus [25] = assay: Anticonvulsant activity in mouse assessed as current strength required to induce tonic hind-limb extension in 50% of the animals at 20 mg/kg, ip by maximal electroshock seizure threshold test (reference value: 6.05 to 8.13 mA); assay type: functional
Mus musculus [26] = assay: Analgesic activity in mouse assessed as decrease in time of paw licking during phase 2 at 32 mg/kg, ip measured for 15 to 30 mins by formalin test relative to control; assay type: functional; parameters: scale not given: the % may be the effect or the level left; procedure, shortened: as §4
Mus musculus [27] = assay: Anticonvulsant activity in mouse assessed as protection against maximal electroshock-induced seizures at 10 mg/kg, ip; assay type: functional, organism-based; procedure, shortened: as §1
Mus musculus [28] = assay: Anticonvulsant activity in mouse assessed as protection against subcutaneous pentylenetetrazole-induced seizures at 30 mg/kg, ip measured for 30 mins post pentylenetetrazole challenge at 0.5 hrs after compound dosing relative to control; assay type: functional
Mus musculus [29] = assay: Anticonvulsant activity in mouse assessed as protection against subcutaneous pentylenetetrazole-induced seizures by measuring latency time of tonic seizures at 100 mg/kg, ip measured for 30 mins post pentylenetetrazole challenge at 0.5 hrs after compound dosing (reference value: 562.8 to 614.9 secs); assay type: functional

Row | Compound | Activity (Mus musculus [1]) | Activity (Mus musculus [2]) | Activity (Mus musculus [3]) | Activity (Mus musculus [5]) | selectivity ratio [7] | ED50 (Mus musculus [8]) | TD50 at 1 min [13] | also measured
1 | Cc1ccc(Cl)c(OCCN2CCC(O)CC2)c1 | Active | Non-Toxic | Toxic |  |  |  |  | 
2 | Cc1ccc(Cl)c(OCCCCNC(C)CO)c1 (racemic) | Active | Non-Toxic | Toxic | Non-Toxic |  |  |  | Activity (Mus musculus [4]): inactive; Activity (Mus musculus [6]): Non-Toxic
3 | CCC(CO)NCCCCOc1cc(C)ccc1Cl (racemic) | Active | Non-Toxic | Toxic | Non-Toxic |  |  |  | Activity (Mus musculus [6]): Non-Toxic
4 | Cc1cccc(C)c1OCCOCCNCC(O)c1ccccc1 (racemic) | Active | Non-Toxic |  |  | 2.76 | 13 mg/kg | 36 mg/kg | Activity (Mus musculus [9]): Non-Toxic; Activity (Mus musculus [10]): Active; Activity (Mus musculus [11]): Non-Toxic; Activity (Mus musculus [12]): Non-Toxic
5 | CCC(CO)NCCOCCOc1cc(C)ccc1Cl (racemic) | Active |  | Toxic |  |  |  |  | Activity (Mus musculus [6]): Non-Toxic
6 | Cc1cccc(C)c1OCCCCNCC(C)O (racemic) | Active | Non-Toxic |  | Non-Toxic | 1.6 | 27.1 mg/kg | 43.3 mg/kg | Activity (Mus musculus [14]): Non-Toxic
7 | Cc1cccc(Cl)c1OCCCCN[C@H]1CCCC[C@@H]1O.Cl (racemic) |  | Toxic | Toxic |  |  |  |  | 
8 | CCC(O)CNCCOCCOc1cc(Cl)ccc1C (racemic) | Active | Non-Toxic | Toxic | Non-Toxic |  |  |  | Activity (Mus musculus [4]): inactive
9 | Cc1ccc(OCCN[C@H]2CCCC[C@@H]2O)c(C)c1 (racemic) | Active | Non-Toxic |  |  | 2.41 | 31.8 mg/kg | 76.8 mg/kg | Activity (Mus musculus [15]): 57.71%; Activity [16]: Non-Toxic; Activity (Mus musculus [17]): 0%; Activity (Mus musculus [18]): 8.2%; Time (Mus musculus [19]): 4.75 s; Activity (HepG2 [20]): Non-Toxic; Activity (HepG2 [21]): Non-Toxic; Activity (Mus musculus [22]): 23.9%; Time (Mus musculus [23]): 576.4 s; Activity (Mus musculus [24]): 18.55%; Activity (Mus musculus [25]): 9.33 mA; Activity (Mus musculus [26]): 46.16%; Activity (Mus musculus [27]): inactive; Activity (Mus musculus [12]): Toxic; Activity (Mus musculus [28]): 2.42%; Time (Mus musculus [29]): 921 s
10 | Cc1cccc(Cl)c1OCCCCNC(C)CO (racemic) | Active | Non-Toxic |  |  | 2.4 | 19.1 mg/kg | 45.7 mg/kg | Activity (Mus musculus [9]): Non-Toxic; Activity (Mus musculus [11]): Non-Toxic
11 | Cc1cccc(C)c1OCC(C)N (stereo not given) [MEXILETINE] |  |  |  |  |  | 20 mg/kg |  | 
12 | CC(C)NCC(O)COc1cccc2ccccc12 (stereo not given) [PROPRANOLOL] |  |  |  |  |  | 15 mg/kg |  | 
